# Experimental data from different studies.
# Compare with care: the assays were run in different laboratories.
# Organism: Escherichia coli
# Effect on: microbial growth
Structure (SMILES),method,strain,time,notes,MIC
O=C(N[C@H](CO)[C@H](O)c1ccc([N+](=O)[O-])cc1)C(Cl)Cl,broth dilution,,,,16 µg/mL
[H]/N=C(/N)N[C@H]1[C@H](O)[C@@H](O)[C@H](O[C@@H]2O[C@@H](C)[C@](O)(C=O)[C@H]2O[C@@H]2O[C@@H](CO)[C@H](O)[C@@H](O)[C@@H]2NC)[C@@H](N/C(N)=N\[H])[C@@H]1O,broth dilution,ATCC25 ATCC25922,,,20 µg/mL
CO/N=C(\C(=O)N[C@@H]1C(=O)N2C(C(=O)[O-])=C(C[N+]3(C)CCCC3)CS[C@H]12)c1csc(N)n1,,,,,≤ 0.12 µg/mL
O=C1/C(=C/c2ccc3ccccc3c2O)NC(=S)N1c1ccccc1,broth dilution,ATCC25 ATCC25922,,,16 µg/mL
NC[C@H]1O[C@H](O[C@H]2[C@H](O)[C@@H](O[C@H]3O[C@H](CO)[C@@H](O)[C@H](N)[C@H]3O)[C@H](N)C[C@@H]2N)[C@H](N)C[C@@H]1O,,,,,≤ 1 µg/mL
CCN(CC)c1ccc(C=NC(=O)c2ccc3ccccc3c2)c(O)c1,broth dilution,ATCC25922,,,> 256 µg/mL
N#CC(C#N)=C1SC(C(=O)c2ccc(Nc3cnccn3)cc2)=NN1c1ccccc1,broth dilution,ATCC10536,,,50 µg/mL
CCN1CCC(CCNCc2cc3cc(OC)c(OC)c(OC)c3nc2SCc2ccccc2)CC1,broth dilution,,,,> 128 µg/mL
Cc1ccc2[nH]nc(-c3nnc(Nc4ccc(O)cc4)s3)c2c1,,ATCC25922,,,64.7 µg/mL
N=c1sc(C(=O)c2ccc(Nc3cnccn3)cc2)nn1-c1ccc([N+](=O)[O-])cc1,broth dilution,ATCC10536,,,6.25 µg/mL
CCN(CC)c1ccc(C=NC(=S)c2ccccc2)c(O)c1,broth dilution,ATCC25922,,,> 256 µg/mL
c1ccc(CSc2nc3ccccc3cc2CNCc2ccc(N3CCCCC3)cc2)cc1,broth dilution,,,,> 128 µg/mL
O=C(O)c1cn(C2CC2)c2cc(N3CCNCC3)c(F)cc2c1=O,broth dilution,ATCC25922,,,4 µg/mL
C[C@@H](O)[C@H]1C(=O)N2C(C(=O)O)=C(S[C@@H]3CN[C@H](C(=O)N(C)C)C3)[C@H](C)[C@H]12,,ATCC25922,,drug-resistant strain,0.15 µg/mL
CO/N=C(\C(=O)N[C@@H]1C(=O)N2C(C(=O)O)=CCS[C@H]12)c1csc(N)n1,broth dilution,ATCC25922,,,0.125 µg/mL
Cc1ccc2[nH]nc(-c3nnc(Nc4cc(Cl)cc(Br)c4)s3)c2c1,,ATCC25922,,,228 µg/mL
CNC(C)C1CCC(N)C(OC2C(N)CC(N)C(OC3OCC(C)(O)C(NC)C3O)C2O)O1 (stereo not shown),broth dilution,,,,2 µg/mL
COc1cc(Cc2cnc(N)nc2N)cc(OC)c1OC,broth dilution,BW25113,18 h,,0.25 µg/mL
C[C@@H](O)[C@H]1C(=O)N2C(C(=O)O)=C(S[C@@H]3CN[C@H](C(=O)N(C)C)C3)[C@H](C)[C@H]12,,,,,≤ 0.25 µg/mL
CCN1CCC(CCNCc2cc3cc(Br)ccc3nc2SCc2ccccc2)CC1,broth dilution,,,,32 µg/mL
N#CC(C#N)=C1SC(C(=O)c2ccc(Nc3cnccn3)cc2)=NN1c1ccc([N+](=O)[O-])cc1,broth dilution,ATCC10536,,,12.5 µg/mL
COc1ccc2ccc(O)c(/C=N/[C@H]3CCCC[C@H]3/N=C/c3ccc(OCCN4CCCCC4)cc3O)c2c1,broth dilution,,,,> 40 µM
CO[C@H]1/C=C/O[C@@]2(C)Oc3c(C)c(O)c4c(O)c(c(/C=N/N5CCN(C)CC5)c(O)c4c3C2=O)NC(=O)/C(C)=C\C=C\[C@H](C)[C@H](O)[C@@H](C)[C@@H](O)[C@@H](C)[C@H](OC(C)=O)[C@@H]1C,broth dilution,,,,8 µM
CN(C)[C@@H]1C(O)=C(C(N)=O)C(=O)[C@@]2(O)C(O)=C3C(=O)c4c(O)cccc4[C@@](C)(O)[C@H]3C[C@@H]12,broth dilution,ATCC25922,16 h,,3.1 µM
CCN1CCC(CCNCc2cc3cc(-c4ccccc4)ccc3nc2SCc2ccccc2)CC1,broth dilution,,,,8 µg/mL
CC1(C)S[C@@H]2[C@H](NC(=O)[C@H](N)c3ccccc3)C(=O)N2[C@H]1C(=O)O,broth dilution,ATCC25922,18 h,dark,16 µM
COc1ccc(N2N=C(C(C)=O)SC2=C(C#N)C(=O)c2ccc(Nc3cnccn3)cc2)cc1,broth dilution,ATCC10536,,,6.25 µg/mL
C[C@@H](O)[C@H]1C(=O)N2C(C(=O)O)=C(S[C@@H]3CN[C@H](C(=O)N(C)C)C3)[C@H](C)[C@H]12,broth dilution,ATCC25922,,,< 0.5 µg/mL
Cc1ccc2[nH]nc(-c3nnc(Nc4ccc([N+](=O)[O-])cc4)s3)c2c1,,ATCC25922,,,92.8 µg/mL
COc1ccc2ccc(O)c(/C=N/[C@H]3CCCC[C@H]3/N=C/c3c(O)cccc3F)c2c1,broth dilution,,,,> 40 µM
CN(Cc1cnc2nc(N)nc(N)c2n1)c1ccc(C(=O)N[C@@H](CCC(=O)O)C(=O)O)cc1,broth dilution,BW25113,18 h,,> 250 µg/mL
CC(=O)C1=NN(c2ccc([N+](=O)[O-])cc2)C(=C(C#N)C(=O)c2ccc(Nc3cnccn3)cc2)S1,broth dilution,ATCC10536,,,6.25 µg/mL
Cc1ccc2[nH]nc(-c3nnc(Nc4ccc(Br)cc4)s3)c2c1,,ATCC25922,,,251 µg/mL
Brc1ccc2nc(SCc3ccccc3)c(CNCc3ccc(CN4CCCC4)cc3)cc2c1,broth dilution,,,,> 128 µg/mL
Cc1ccc2[nH]nc(-c3nnc(Nc4ccc(F)cc4Cl)s3)c2c1,,ATCC25922,,,72.8 µg/mL
CCCCCCCCN=c1ccn(CCCCCCCCCCn2ccc(=NCCCCCCCC)cc2)cc1,,,,,0.5 µM
Cc1ccc2[nH]nc(-c3nnc(Nc4ccc(C)c(C)c4)s3)c2c1,,ATCC25922,,,124 µg/mL
[H]/N=C(\N/C(=N/[H])NCCCCCCNC(=N)NC(=N)Nc1ccc(Cl)cc1)Nc1ccc(Cl)cc1,,,,,0.5 µM
COc1ccc2ccc(O)c(/C=N/[C@H]3CCCC[C@H]3/N=C/c3ccc(-c4ccccc4)cc3O)c2c1,broth dilution,,,,> 40 µM
Cc1ccc2[nH]nc(-c3nnc(Nc4ccc(Cl)cc4)s3)c2c1,,ATCC25922,,,81.7 µg/mL
CCN(CC)c1ccc(C=NNC(=O)c2ccc(Cl)cc2)c(O)c1,broth dilution,ATCC25922,,,> 256 µg/mL
c1ccc(CSc2nc3ccc(-c4ccccc4)cc3cc2CNCCC2CCN(C3CCCC3)CC2)cc1,broth dilution,,,,16 µg/mL
[H]/N=C(/N)N[C@H]1[C@H](O)[C@@H](O)[C@H](O[C@@H]2O[C@@H](C)[C@](O)(C=O)[C@H]2O[C@@H]2O[C@@H](CO)[C@H](O)[C@@H](O)[C@@H]2NC)[C@@H](N/C(N)=N\[H])[C@@H]1O,broth dilution,ATCC25922,,,2 µg/mL
